Measurements from different studies.
Compare with care: the assays were run in different laboratories.
Target: Casein kinase I isoform alpha (CSNK1A1, Homo sapiens, UniProt P48729)

SMILES	assay	setting	endpoint	result
N#CC1(c2ccccn2)CCN(Cc2cc(C(=O)O)c(=O)n3ccccc23)CC1	cell-free assay, competition with immobilised ligand	1 µM	remaining binding	100%
COc1ncccc1-c1cnn2ccc(N3CCN(C(=O)OC(C)C)CC3)nc12	binding, competition with immobilised ligand	1 µM	remaining binding	100%
Cn1cc(-c2cc(F)cc(N3CCn4c(cc5c4CCCC5)C3=O)c2CO)cc(Nc2ccc(N3CCN(C4COC4)CC3)cn2)c1=O	enzyme activity, inhibitor	0.1 µM	inhibition	4%
Nc1ncc(-c2nc(N3CCOCC3)nc(N3CCOCC3)n2)c(C(F)F)n1	binding, competition with immobilised ligand	10 µM	remaining binding	72%
Cn1cc(-c2cccc(N3CCc4c(sc5c4CC(C)(C)C5)C3=O)c2CO)cc(Nc2ccncn2)c1=O	enzyme activity, inhibitor	1 µM	inhibition	6%
Cn1cncc1[C@](O)(COc1ccc(C#N)cc1-c1ccc(OC(F)(F)F)cc1)c1ccc(C#N)cc1	cell-free assay, competition with immobilised ligand	1 µM	remaining binding	100%
O=c1[nH]c2ccccc2n1C1CCN(Cc2ccc(-c3[nH]c4cc5ncnc5cc4nc3-c3ccccc3)cc2)CC1	cell-free assay	0.5 µM	remaining signal	96%
Cc1nn(C)cc1-c1nc2c(N3CCN(Cc4ccc(Cl)cc4)CC3)c(Cl)cnc2[nH]1	binding, competition with immobilised ligand	1 µM	remaining binding	77%
